The campaign covered roughly 210,000 compounds. About 220 (0.1%) were called active. The entries come from a sample that favours actives as a whole. Values without a mark were called inactive.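 The calls were made as follows: active = signal enhancement of 30% or more; inactive = the rest.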

Sequence of E3 ubiquitin-protein ligase Mdm2 (Homo sapiens) (Q00987 whole entry, looked up, the tested form may be a part): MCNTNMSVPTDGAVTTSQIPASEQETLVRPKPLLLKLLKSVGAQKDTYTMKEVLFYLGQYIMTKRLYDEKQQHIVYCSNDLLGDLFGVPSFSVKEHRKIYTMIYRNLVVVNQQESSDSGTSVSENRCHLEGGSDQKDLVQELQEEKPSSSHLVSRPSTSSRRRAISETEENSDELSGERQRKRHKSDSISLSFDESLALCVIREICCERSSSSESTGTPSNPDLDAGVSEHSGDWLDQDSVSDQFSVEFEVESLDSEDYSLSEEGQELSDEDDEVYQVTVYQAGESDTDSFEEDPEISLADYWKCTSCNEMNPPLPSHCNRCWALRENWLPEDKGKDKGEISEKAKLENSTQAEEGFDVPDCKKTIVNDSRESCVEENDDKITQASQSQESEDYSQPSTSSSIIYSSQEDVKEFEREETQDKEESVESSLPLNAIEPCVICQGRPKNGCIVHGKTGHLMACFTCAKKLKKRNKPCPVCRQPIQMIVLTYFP

The assay has as its target E3 ubiquitin-protein ligase Mdm2 (Homo sapiens) (UniProt Q00987). In words: MDM2-luciferase reporter signal enhancers, primary screen, MDM2 E3 ligase inhibitor project, cell-based, luminescence, 1536-well (AID 1230).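 Also: luminescence tracks abundance of the self-degrading MDM2-luciferase fusion protein.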 To be noted: cell-based MDM2 ubiquitination luciferase reporter, 2 h; at 5 µM; stronger effect = higher value; 0 = plate control, 100 = twice control, blank-subtracted. Put shortly: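 Assay system: stable mammalian line carrying autodegrading MDM2–luciferase fusion reporter; Input: 2000 cells in each well; Compound dosing: single-point 5 µM; Schedule: 2 h compound exposure at 37 °C; Signal: SteadyLite luciferase luminescence after 15 min room-temperature reagent incubation; Evaluation: % luminescence enhancement versus blank-corrected plate control mean; Benchmarks: plate controls and plate blanks.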
In general terms: In a reporter assay the amount or activity of a reporter protein is the signal.
On to `COc1ccc(OCC(O)CNCCNc2nccc(C(F)(F)F)n2)cc1` (configuration not stated), for which the signal enhancement is -12.4%.

In the case of `Clc1ccc(CSc2nnc3c(n2)[nH]c2ccccc23)cc1`, the signal enhancement is -10.6%. The same measure for `Cc1nc(SCC(=O)c2ccccc2)c([N+](=O)[O-])[nH]1`: -9.82%; for `CSc1nnc(SCc2nc3sc(C(=O)O)c(C)c3c(=O)[nH]2)s1`: -16.2%.

As for `Cn1ccc(=NC=C(C#N)C#N)c2ccccc21`, the signal enhancement is 30.3% (active). Next, `OCC1(Cc2ccccc2C(F)(F)F)CCN(Cc2ccncc2)CC1`: -8.35%.

As for `Clc1ccc(-c2cc(-c3ccccn3)on2)c(Cl)c1`, the signal enhancement is -77.9%.

With `NC1=NC[C@@H](Cc2ccc(O)cc2)N1CC1CCCCC1`, the signal enhancement is 7.84%. For `O=C(CCc1ccccc1)NNc1ccc(F)cc1`, the signal enhancement was -12.4%.

Turning to `CCOC(=O)CN(C(=O)COc1nc(C)cc(C)c1C#N)c1ccc(Cl)cc1`, the signal enhancement was -12.8%. `Cc1cccc(N(C)C(=O)c2cc3c(=O)[nH]c4ccc(C)cc4c3s2)c1`: the signal enhancement was 2.91%.

As for `Oc1c(Br)cc(/C=N/NC(=S)NCC2CCCO2)cc1Br` (configuration not stated), the signal enhancement was -4.26%.

Consider `Cc1cc(C)nc(S/C=C/C(=O)c2ccccc2)n1`, for which the signal enhancement is 45.8% (active).

Take `C/C=C\C=C\C(=O)N1CC2(CC(c3cccc(NC(=O)/C(C)=C\C)c3)=NO2)C[C@H]1C(N)=O` (some centres not stated): the signal enhancement is -14.1%. In the case of `O=C1CCCCC1C(=O)c1ccccc1` (configuration not stated), the signal enhancement was -74.7%. Next, `FC(F)(F)c1nc(-c2ccccc2)ncc1-c1nnnn1-c1ccccc1`: -9.19%; `Cc1cccc(C)c1Nc1c(-c2ccccc2O)nc2ncccn12`: -18.4%. The same measure for `Brc1ccc2c(c1)[C@H]1OCC[C@H]1[C@@H](c1cccs1)N2`: -17.3%.

As to `CCOC(=O)Cn1c(N)c(C(=O)OC)sc1=S`, the signal enhancement was -0.11%. The same measure for `Nc1nc(Sc2ncccc2[N+](=O)[O-])n[nH]1`: 1.65%; for `O=C(C[n+]1cc(-c2ccc(Cl)c(Cl)c2)n2c1CCC2)c1cccs1`: -2.63%; for `O=C1NNC(c2ccccc2)=N/C1=C\c1ccc(Cl)cc1`: -9.72%. Consider `O=C1NC[C@@H](Cc2ccc(O)cc2)N(CCc2cccc(F)c2)C1=O`, for which the signal enhancement is 10.9%. The same measure for `Cc1ccc(/C=C/C(=O)O)cc1S(=O)(=O)N1CCC(Cc2ccccc2)CC1`: -0.26%; for `COc1ccc(OC)c(NC(=O)N[C@H](Cc2ccccc2)C(=O)NN)c1`: -4.05%.

Take `COC(=O)c1scc(S(=O)(=O)C(C)(C)C)c1-n1cccc1`: the signal enhancement is -17%.

As to `O=C(NNC(=S)Nc1ccc(F)cc1)[C@H]1C[C@@H]1c1ccccc1`, the signal enhancement is -1.61%. With `CCC1(C)Cc2c(sc3nc(SC)[nH]c(=O)c23)CO1` (configuration not stated), the signal enhancement is -9.94%. Next, `Cc1nnc(C)c2c(C)n(N)c(C)c12`: -11.1%; `CCOC(=O)c1oc2c(CN3CCN(CCO)CC3)c(O)c(CC)cc2c(=O)c1-c1nc2ccccc2s1`: -10.7%; `Cc1cc(OC(=O)c2ccccc2)c([N+](=O)[O-])c(=O)[nH]1`: 39.8% (active). The same measure for `O=C(CCC(=O)OCc1ccc(Cl)cc1)Nc1ccccc1`: -8.79%; for `CC(C)(C)c1cc(NC(=O)NN2CCOCC2)nn1-c1c(Cl)cc(Cl)cc1Cl`: -17.5%; for `O=c1[nH]c2cccnc2n1-c1ccc([N+](=O)[O-])cc1`: -12%.

`Cn1c(C(=O)NCCCN2CCCCC2)cc2sccc21`: the signal enhancement was -19.5%. The same measure for `N#CCC(=O)N/N=C/c1cn(Cc2ccc3ccccc3c2)c2ccccc12`: -6.67%; for `C/C(=N\NC(N)=S)c1cccnc1`: 54.3% (active); for `O=C(CNCc1ccc(Cl)cc1)Nc1cccc(C(=O)O)c1`: 35.7% (active). The same measure for `Cn1nccc1NC(=O)Nc1ccc(OC(F)(F)F)cc1`: -5.96%; for `CCCCCCCCCCCCN1C(=O)CSC1c1cccnc1` (configuration not stated): -5.41%. The same measure for `Cc1cc(NC(=O)OC(C)C)ccc1-c1ccc(NC(=O)OC(C)C)cc1C`: 0.08%.

As to `CCOC(=O)C(=CNNc1ccsc1C(=O)OC)C(=O)OCC`, the signal enhancement is -27.3%. On to `CCn1c(SCC(=O)N/N=C/c2ccncc2)nc2ccccc21`, for which the signal enhancement is -15.7%. As to `CC(C)(C)CN1C(=O)C(=O)NC[C@H]1Cc1cccc2ccccc12`, the signal enhancement is -5.59%. The same measure for `Cc1ccc(Oc2nc(-c3ccccn3)nc3ccccc23)cc1`: -1.85%.

On to `CC(=O)NNC(=O)c1csc(Cc2c(Cl)sc3ccc(Cl)cc23)n1`, for which the signal enhancement is -2.59%. The same measure for `O=C(Oc1ccccc1C(=S)N1CCCCC1)c1cc([N+](=O)[O-])cc([N+](=O)[O-])c1`: -1.87%; for `Nc1nc(NCC2CCCO2)nc(Nc2ccccc2F)c1[N+](=O)[O-]` (configuration not stated): 1.79%; for `O=C(NC(=S)Nc1cccc2c(O)cccc12)c1cccc(Br)c1`: -0.26%.

For the compound `Cn1c(=NC(=O)c2ccc3c(c2)OCCO3)sc2cc(S(C)(=O)=O)ccc21`, the signal enhancement is 37% (active). Turning to `CC(=O)c1ccc(S(=O)(=O)N2CCN(C(=O)/C=C/c3ccc4ccccc4n3)CC2)cc1`, the signal enhancement is -8.84%. The same measure for `COc1cc(NC(=O)c2ccc(CNc3c(N4CCCC4)c(=O)c3=O)cc2)cc(OC)c1OC`: -5.93%; for `COC(=O)/C=C(\Oc1ccccc1)C1(O)CCCCC1`: -12%; for `O=C(CCS(=O)(=O)c1ccccc1Cl)Nc1ccc(S(=O)(=O)Nc2ncccn2)cc1`: -14.3%. For the compound `CCO[C@@H]1OC(C(=O)NC2CC2)=C[C@H](C)[C@H]1CCCO`, the signal enhancement was -12.6%. Take `O=C(NC(=O)c1cc(OCC(F)(F)F)ccc1OCC(F)(F)F)Nc1ccccc1`: the signal enhancement is -3.24%. As to `Nc1ccccc1SC(C[N+](=O)[O-])c1ccccc1` (configuration not stated), the signal enhancement is -3.83%. Next, `CCOC(=O)/C=C/CN(C(=O)OC(C)(C)C)S(=O)(=O)N1CC=CC1`: 1.19%; `CC(=O)N1N=C(c2ccncc2)OC1(Cc1ccccc1)Cc1ccccc1`: -11.4%. The same measure for `CCNc1nc(NCC)nc(N/N=C/c2ccc(O)c(OC)c2)n1`: -10%.

In the case of `Cn1cccc1/C=N/NC(=O)CNc1cccc2ccccc12`, the signal enhancement was -9.96%. The same measure for `O=C(Nc1nnc(-c2ccc(Cl)cc2)o1)c1ccccc1Br`: 108% (active); for `Cc1ccc2c(C)c(C(=O)N3CCC(N4CCC(C(=O)NC5CC5)CC4)CC3)oc2c1`: -9.89%. The same measure for `S=c1[nH]nc(-c2cccs2)n1/N=C/c1cn(-c2ccccc2)nc1-c1ccc(Cl)cc1`: -7.25%. `Clc1cccc(CN2COc3c(cc(Cl)c4cccnc34)C2)c1`: the signal enhancement is 46.8% (active). Regarding `N#Cc1ccc(Oc2ccc(C(F)(F)F)cc2NC(=O)c2ccc(F)cc2)cc1`, the signal enhancement was -13.7%. Next, `O=S(=O)(c1ccc(NC(=S)NN=C(C2CC2)C2CC2)cc1)N1CCOCC1`: -6.04%; `CC(C)COC(=O)n1c(=O)oc2ccc(S(=O)(=O)N3CCCCC3)cc21`: -7.89%.

With `O=C(O)C#Cc1cccc2ccccc12`, the signal enhancement is -21.3%. As for `COc1ccc(/C=N/NS(=O)(=O)c2ccc(NC(C)=O)cc2)cc1`, the signal enhancement is -14.4%. Take `CCc1cc2c(=O)c(-c3nc4ccccc4n3C)c(CCCC(=O)O)oc2cc1OC(=O)C(C)(C)C`: the signal enhancement is 32.3% (active). As for `Cc1cc(C)cc(OCC(=O)NNC(=O)CCN2C(=O)c3ccccc3C2=O)c1`, the signal enhancement is 31.1% (active). Next, `CCOc1c(Nc2cccc(Cl)c2)c(=O)c1=O`: -2.35%.

For the compound `COCCn1c(=NC(=O)c2ccccc2[N+](=O)[O-])sc2cc(S(C)(=O)=O)ccc21`, the signal enhancement was -5.21%. For the compound `COc1c(N2CCN(C(=S)Nc3ccccc3F)C(C)C2)c(F)cc2c(=O)c(C(=O)O)cn(C3CC3)c12` (configuration not stated), the signal enhancement was 0.25%. Next, `CCCN(CCC)c1ccc(C(O)c2nnc(-c3ccccc3)o2)cc1` (configuration not stated): -18.3%; `Cc1ccc2c(c1)nnc1nnc(SCC(=O)O)n12`: 0.72%. Next, `COc1ccc(COCCN2CCN(S(=O)(=O)c3ccccc3)CCC2=O)cc1`: 16.8%; `Cc1cccc(-[n+]2c(-c3cccc(Br)c3)[nH]c3nc4ccccc4nc32)c1`: -76.7%; `CN(c1ccc(OCC(=O)NC2=NCCS2)cc1)S(=O)(=O)c1ccc(F)cc1`: -0.06%. The same measure for `CCN(CC)CCn1cnc2c1c(=O)n(CCOC(=O)c1cc(OC)c(OC)c(OC)c1)c(=O)n2C`: 2.01%; for `O=C(NCC1CCCO1)c1cc(-c2ccccc2)nc2ccccc12` (configuration not stated): -4.98%.

As for `Cc1nc(/N=C(\N)NC(=O)NC2CCCCC2)nc2ccccc12`, the signal enhancement is -4.72%. For the compound `COc1ccc(CCNC(=O)C(=O)Nc2ccc3nc4n(c(=O)c3c2)CCCCC4)cc1OC`, the signal enhancement was 3.62%.

On to `CCOC(=O)c1cc(C)nc(S(C)(=O)=O)c1C#N`, for which the signal enhancement was -11%. The same measure for `COc1ccc2c(CC(=O)OCC(=O)NC(N)=O)coc2c1`: 0.56%. Next, `Fc1ccc(Nc2nnns2)cc1`: -6.61%; `CCCSc1ncccc1C(=O)O`: -7.45%; `CN(C)c1cc(-c2ccc(F)cc2)oc(=O)c1Cl`: -15.5%. The same measure for `N/C(=N\OC(=O)Nc1ccccc1)c1ccno1`: -4.12%; for `Nc1ccc(-c2nnc(-c3ccc(-c4ccccc4)cc3)o2)cc1`: -17.1%.

As to `Cc1ccc(S(=O)(=O)NC(=O)N2CCCN(Cc3ccc(F)cc3)CC2)cc1`, the signal enhancement is -8.58%. `CCc1cc2c(=O)c(-c3ccc(F)cc3)c(C(F)(F)F)oc2cc1OCC(=O)O`: the signal enhancement is -6.75%. Next, `CCCN(CCC)C(=S)Nc1cc(C(=O)OC)ccc1C(=O)OC`: 39.1% (active); `CCS(=O)(=O)Nc1cc(C(=O)OC)ccc1C(=O)OC`: -8.23%. The same measure for `COc1ccc(CNC(=O)C(Cc2ccccc2)n2cccc2)cc1` (configuration not stated): -4.92%; for `Cn1cnc([N+](=O)[O-])c1Sc1n[nH]c(N)n1`: -5.56%.

Values taken from PubChem BioAssay AID1230 (PCMD, 2008).
